# HCV NS3 hel inh: inhibitors of HCV NS3 helicase, primary screen, biochemical, Cy5 molecular beacon fluorescence. inhibition, % at 10.9 µM. NS3 helicase DNA unwinding. actives 0.56% (n = 290,000);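 active = inhibition above the mean of all tested compounds plus 3 SD, set per campaign, cut at about 35% in these data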
#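 test system = hepatitis C virus NS3 helicase domain fragment enzyme | reagent = annealed dual-labelled DNA beacon duplex, ATP-started | times = 1 h at 25 °C | detection = Cy5 fluorescence, 0 and 60 min reads | read-out basis = percent inhibition from t60/t0 fluorescence ratio | control set = DMSO and thioflavine S | replication = one well per compound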
# GRIN3A LBD mod: binders of NR3A ligand-binding domain, primary screen, biophysical, differential scanning fluorimetry, uHTS | Glutamate receptor ionotropic, NMDA 3A (GRIN3A) ligand-binding domain | NR3A LBD differential scanning fluorimetry, Tm shift; 0% = protein alone, 100% = glycine-bound protein | Tm shift relative to glycine control, % at 25 µM | actives 2.5% (n = 340,000) | AID 1259313, 2017;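 active = melting temperature shift of at least 10% of the positive control shift, at one fixed dose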
# FGF22 binding: binders of human FGF22 protein, primary screen, FGF22 synaptogenesis inhibitor project, biophysical, thermal shift, single point. recombinant FGF22 thermal shift, SYPRO orange fluorescence; percent of sucrose octasulfate shift, DMSO zero. Fibroblast growth factor 22 (Homo sapiens), Q9HCT0. actives 1.5% (n = 340,000). AID 651658, 2012. activity (Tm shift, normalised), % at 9.99 µM;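 active = mean Tm shift, scaled 0 neutral to 100 positive control, at about 1.3% or above, every replicate too, limit read from the data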
# Target sequence (Q9HCT0 whole entry, looked up): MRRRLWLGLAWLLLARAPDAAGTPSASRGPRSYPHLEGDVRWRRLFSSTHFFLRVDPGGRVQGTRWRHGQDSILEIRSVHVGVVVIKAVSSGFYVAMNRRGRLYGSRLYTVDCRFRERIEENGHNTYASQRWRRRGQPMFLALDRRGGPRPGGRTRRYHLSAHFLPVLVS
# FID counter: compounds displacing fluorescent DNA intercalator, primary screen, artefact control for HCV NS3 helicase inhibitor project, biochemical, FID fluorescence; DNA fluorescent intercalator displacement; inhibition, % at 7.9 µM; AID 1845, 2009; actives 0.17% (n = 290,000); in the data active = inhibition above about 37%;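 note: higher means more ethidium bromide displaced from hairpin DNA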
# EBNA-1 inh: EBNA-1 DNA-binding inhibitors, primary screen, biochemical, fluorescence polarization. inhibition, % at 14.8 µM. actives 0.34% (n = 300,000); in the data active = inhibition above about 28%
# ZTA DNA inh: blocks Epstein-Barr virus ZTA, an EBNA-1 counter-screen; inhibition, % at 11 µM; AID 2234; ZTA-DNA binding, fluorescence polarization; actives 0.15% (n = 320,000); P03206; in the data active = inhibition above about 33%
# Target sequence (P03206 whole entry, looked up): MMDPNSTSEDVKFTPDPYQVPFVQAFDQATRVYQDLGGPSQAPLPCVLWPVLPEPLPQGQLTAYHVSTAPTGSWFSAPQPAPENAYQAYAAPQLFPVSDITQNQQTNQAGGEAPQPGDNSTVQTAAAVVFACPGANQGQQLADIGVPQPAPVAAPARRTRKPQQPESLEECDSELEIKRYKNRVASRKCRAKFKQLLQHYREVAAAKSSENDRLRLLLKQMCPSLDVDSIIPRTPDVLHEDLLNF
# Zta DNA confirm: EBV Zta binding to ZRE DNA, inhibitors, confirmation, biochemical, fluorescence polarization, triplicate; actives 30% (n = 320); inhibition, % at 11.1 µM; shares compounds with ZTA DNA inh;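 active = mean inhibition across triplicate runs above the hit threshold derived for the original primary screen, cut at about 33% in these data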
# EBNA-1 counter: EBNA-1 DNA-binding inhibition, counter-screen for ZTA inhibitor project, biochemical, fluorescence polarization. 320 tested, under 10 active. shares compounds with ZTA DNA inh. inhibition, % at 14.8 µM. AID 2362, 2010; call rule not given here
# Numbers stand for hits; n = inactive; x = no result shown. The list is not random: actives were taken first. Their share in the collection is about 3.6%.
SMILES,HCV NS3 hel inh,GRIN3A LBD mod,FGF22 binding,FID counter,EBNA-1 inh,ZTA DNA inh,Zta DNA confirm,EBNA-1 counter
C[C@H]1CN([C@@H](C)CO)C(=O)Cc2cc(NC(=O)Nc3ccccc3)ccc2O[C@@H]1CN(C)C(=O)Nc1cccc2ccccc12,x,x,n,x,x,x,x,x
Nc1nc(N)c2cc(Sc3ccc4ccccc4c3)ccc2n1,n,n,n,n,n,33.8,n,n
COc1cccc2c1C(=O)c1c(O)c3c(c(O)c1C2=O)C[C@](O)(C(C)=O)C[C@H]3O[C@@H]1C[C@@H](N)[C@@H](O)[C@@H](C)O1,x,n,n,x,n,43.6,74.6,n
CC(=O)NC(=S)Nc1sc2c(c1C#N)CCCCC2,n,n,n,n,x,x,x,x
CCN(C[C@H]1N[C@@](Cc2ccccc2)(C(=O)OC)[C@H]2C(=O)N(C)C(=O)[C@@H]12)C(=O)c1ccc(C(C)(C)C)cc1,x,n,n,x,x,x,x,x
COC(=O)c1ccc(NC(=O)c2ccc(NC(=O)c3ccco3)cc2)cc1,n,25.2,n,n,n,38.9,48.6,n
C[C@H]1CCC(=O)N([C@H](COc2ccccc2)Cc2ccccc2)CC1,n,n,n,n,n,40.0,n,n
O=C(NCCCN1CCOCC1)c1ccc(/C=C2\Oc3ccccc3N(Cc3ccccc3F)C2=O)cc1,n,n,n,n,n,48.0,n,n
CCCCNC(=S)N1CCN(C(c2ccccc2)c2ccccc2)CC1,n,n,n,n,n,42.7,n,n
CCOC(=O)c1cc2c(C)n(-c3ccc(N(C)C)cc3)c(C)c2cc(C(=O)OCC)c1=O,n,n,x,n,n,159.7,n,n
COc1cccc(NC(=S)N2CCc3cc(OC)c(OC)cc3C2)c1,n,n,n,n,n,47.9,n,n
CN(C)C(=O)CCCCCCCCC(=O)N(C)C,n,n,n,n,n,33.1,n,n
CN(C(=O)c1cccc(C#N)c1)c1nnc(C2CCCO2)s1 (configuration not stated),n,n,x,n,n,110.4,n,n
CCNc1ccc2noc3c2c1C(=O)c1ccccc1-3,n,n,x,n,n,63.1,n,n
O=C(C[C@@H]1CC[C@H]2[C@@H](COC[C@@H](O)CN2C(=O)c2ccc(F)cc2)O1)Nc1ccc(-c2ccccc2)cc1,x,x,n,x,x,x,x,x
O=C(C[C@@H]1CC[C@H]2[C@@H](COC[C@H](O)CN2S(=O)(=O)c2ccccc2)O1)NCc1ccc(-c2ccccc2)cc1,x,x,n,x,x,x,x,x
CCCCn1c(=NC(=O)c2ccco2)c(C(=O)OCC)cc2c(=O)n3ccccc3nc21,n,n,x,n,n,n,x,x
Cc1ccc(C2NC(=O)c3ccccc3N2)c(C)c1 (configuration not stated),x,n,n,x,x,x,x,x
COc1cccc(-n2cc(C(=O)NC(C)C)c3ccccc3c2=O)c1,n,n,n,n,n,154.6,n,n
O=C(O)CC(NC(=O)CCc1ccccc1)c1ccc(Cl)cc1 (configuration not stated),n,n,n,n,n,61.7,n,n
Cn1cnc(S(=O)(=O)N[C@H]2C=C[C@H](CC(=O)Nc3ccccc3)O[C@H]2CO)c1,x,x,n,x,x,x,x,x
COc1ccc(CCC(=O)Nc2ccc3c(c2)OCCO3)cc1,n,n,x,n,n,55.0,n,n
CC(=O)c1nn(-c2cccc(Br)c2)cc1C(=O)c1ccco1,n,n,x,n,n,n,x,x
CCOc1ccc(C(=O)OCC(=O)NC(C)C)cc1,n,n,n,n,n,n,x,x
CCOC(=O)c1c(NC(=O)C2C3C=CC(C3)C2C(=O)O)sc2c1CCCC2 (configuration not stated),n,n,n,n,n,n,x,x
SMILES,HCV NS3 hel inh,GRIN3A LBD mod,FGF22 binding,FID counter,EBNA-1 inh,ZTA DNA inh,Zta DNA confirm,EBNA-1 counter
CC(C)c1ccc(NC(=O)COc2ccc(S(=O)(=O)N3CCOCC3)cc2)cc1,n,n,x,n,n,35.5,n,n
CC1(C)Cc2c(sc(NC(=O)COc3cccc4ccccc34)c2C#N)C(C)(C)N1,n,n,n,n,n,48.2,51.3,n
CC1(C)CC(=O)C2=C(C1)OC(N)=C(C#N)C2c1ccccc1[N+](=O)[O-] (configuration not stated),n,n,n,n,n,128.9,n,n
Cc1cccc(NC(=O)COc2ccc(/C=C\c3[nH]c(=O)[nH]c(=O)c3[N+](=O)[O-])cc2)c1,n,10.1,43.7,n,n,44.3,41.7,n
Cc1cccc(-c2ccc([C@@H]3[C@H]4CN(S(=O)(=O)c5cn(C)cn5)CCCCN4[C@H]3CO)cc2)c1,x,x,n,x,x,x,x,x
CCOc1cc(/C=C2/C(=O)ON=C2C)ccc1OCc1ccc(F)cc1,n,n,x,n,n,35.4,n,n
Cc1noc(C)c1S(=O)(=O)Nc1ccc2c(c1)C(=O)N([C@@H](C)CO)C[C@H](C)[C@H](CN(C)C(=O)Cc1ccccc1)OCCCC[C@H](C)O2,x,x,n,x,x,x,x,x
Cc1nn(C)cc1NC(=O)C[C@@H]1CC[C@@H]2[C@H](COc3ccc(NC(=O)NC(C)C)cc3C(=O)N2C)O1,x,x,n,x,x,x,x,x
O=C(CCCCCN1C(=O)CCC1=O)Nc1ccc2c(c1)OCCO2,n,n,x,n,n,34.1,n,n
COc1ccc(-c2cnc3c(c2)C(=O)N([C@H](C)CO)C[C@@H](C)[C@@H](CN(C)C(=O)CN(C)C)O3)cc1,x,x,n,x,x,x,x,x
O=C(Nn1c(C2CCC2)nc2ccccc2c1=O)c1cccs1,n,n,n,n,n,33.6,n,n
CC(C)(C(=O)Nc1nccs1)c1ccccc1,n,n,n,n,n,39.7,n,n
COc1ccc(CN(C)C[C@@H]2OCCCC[C@H](C)Oc3ccc(NC(=O)c4ccncc4)cc3C(=O)N([C@@H](C)CO)C[C@H]2C)cc1,x,x,n,x,x,x,x,x
Cc1ccc(-c2nn(-c3ccccc3)cc2C(=O)O)o1,n,x,x,n,n,36.7,n,n
COc1ccc(/C=C/C(=O)Nc2cc(S(=O)(=O)N3CCCCC3)ccc2N2CCCCC2)cc1OC,n,n,x,n,n,n,x,x
CC(C)NC(=O)Nc1ccc2c(c1)C(=O)N([C@@H](C)CO)C[C@@H](C)[C@@H](CN(C)C(=O)CCCN(C)C)OCCCC[C@@H](C)O2,x,x,n,x,x,x,x,x
CCCCCCC(=O)Nc1nc(C)c(-c2csc(Nc3cc(OC)ccc3OC)n2)s1,n,n,n,n,n,n,x,x
COc1ccccc1C(=O)Nc1ccc2c(c1)C(=O)N(C)[C@@H]1CC[C@@H](CC(=O)NCc3ccc(Cl)c(Cl)c3)O[C@@H]1CO2,x,x,n,x,x,x,x,x
Cc1noc(C)c1NC(=O)N(C)C[C@@H]1Oc2c(NS(=O)(=O)c3cccs3)cccc2C(=O)N([C@@H](C)CO)C[C@H]1C,x,x,n,x,x,x,x,x
COc1ccc(Nc2nc(C)nc3c2oc2ccccc23)c(OC)c1,n,n,n,n,n,39.2,n,n
